Reference: ChEMBL document CHEMBL1926569, “Novel (E)-1-(4-methyl-2-(alkylamino)thiazol-5-yl)-3-arylprop-2-en-1-ones as potent antimicrobial agents” (2011)
≈ marks a conversion by molar mass, not a printed value.

How the values were obtained:
[1] = system: Staphylococcus aureus; assay: Antibacterial activity against Staphylococcus aureus ATCC 6538 after 24 hrs by microdilution method; format: functional; conditions: ATCC 6538, 24 h
In short: (§1)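 Broth microdilution in 96-well plates. Bacterial suspensions were adjusted in sterile saline to 1.0 × 10⁵ CFU/ml, prepared daily and kept at 4 °C. Compound was added to LB broth with 1.0 × 10⁴ CFU per well and shaken at 160 rpm for 24 h at […] (so in the source). MIC is the lowest concentration with no visible growth under a binocular microscope. OD655 was also read. Duplicate, repeated three times.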

[2] = system: Bacillus cereus; assay: Antibacterial activity against clinical isolate of Bacillus cereus after 24 hrs by microdilution method; format: functional; in short: as §1
[3] = system: Micrococcus flavus; assay: Antibacterial activity against Micrococcus flavus ATCC 10240 after 24 hrs by microdilution method; format: functional; conditions: ATCC 10240, 24 h; in short: as §1
[4] = system: Listeria monocytogenes; assay: Antibacterial activity against Listeria monocytogenes NCTC 7973 after 24 hrs by microdilution method; format: functional; conditions: NCTC 7973, 24 h; in short: as §1
[5] = system: Pseudomonas aeruginosa; assay: Antibacterial activity against Pseudomonas aeruginosa ATCC 27853 after 24 hrs by microdilution method; format: functional; conditions: ATCC 27853, 24 h; in short: as §1
[6] = system: Salmonella typhimurium; assay: Antibacterial activity against Salmonella Typhimurium ATCC 13311 after 24 hrs by microdilution method; format: functional, Salmonella enterica subsp. enterica serovar Typhimurium; conditions: Salmonella enterica, ATCC 13311, 24 h; in short: as §1
[7] = system: Escherichia coli; assay: Antibacterial activity against Escherichia coli ATCC 35210 after 24 hrs by microdilution method; format: functional; conditions: ATCC 35210, 24 h; in short: as §1
[8] = system: Enterococcus faecalis; assay: Antibacterial activity against Enterococcus faecalis isolated from human after 24 hrs by microdilution method; format: functional; in short: as §1
[9] = system: Staphylococcus aureus; assay: Antibacterial activity against Staphylococcus aureus ATCC 6538 incubated for 24 hrs followed by serial sub-cultivation for 24 hrs by microdilution method; format: functional; conditions: ATCC 6538, 24 h
In short: (§2)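 MBC: after the 24 h LB broth microdilution (1.0 × 10⁴ CFU per well, 160 rpm), wells were serially sub-cultured into fresh broth plates and incubated a further 24 h. MBC is the lowest concentration with no visible growth, taken as 99.5% killing of the original inoculum. Duplicate, repeated three times.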

[10] = system: Bacillus cereus; assay: Antibacterial activity against clinical isolate of Bacillus cereus incubated for 24 hrs followed by serial sub-cultivation for 24 hrs by microdilution; format: functional; in short: as §2
[11] = system: Micrococcus flavus; assay: Antibacterial activity against Micrococcus flavus ATCC 10240 incubated for 24 hrs followed by serial sub-cultivation for 24 hrs by microdilution; format: functional; conditions: ATCC 10240, 24 h; in short: as §2
[12] = system: Listeria monocytogenes; assay: Antibacterial activity against Listeria monocytogenes NCTC 7973 incubated for 24 hrs followed by serial sub-cultivation for 24 hrs by microdilution; format: functional; conditions: NCTC 7973, 24 h; in short: as §2
[13] = system: Pseudomonas aeruginosa; assay: Antibacterial activity against Pseudomonas aeruginosa ATCC 27853 incubated for 24 hrs followed by serial sub-cultivation for 24 hrs by microdilution; format: functional; conditions: ATCC 27853, 24 h; in short: as §2
[14] = system: Salmonella typhimurium; assay: Antibacterial activity against Salmonella Typhimurium ATCC 13311 incubated for 24 hrs followed by serial sub-cultivation for 24 hrs by microdilution; format: functional, Salmonella enterica subsp. enterica serovar Typhimurium; conditions: Salmonella enterica, ATCC 13311, 24 h; in short: as §2
[15] = system: Escherichia coli; assay: Antibacterial activity against Escherichia coli ATCC 35210 incubated for 24 hrs followed by serial sub-cultivation for 24 hrs by microdilution; format: functional; conditions: ATCC 35210, 24 h; in short: as §2
[16] = system: Enterococcus faecalis; assay: Antibacterial activity against Enterococcus faecalis isolated from human incubated for 24 hrs followed by serial sub-cultivation for 24 hrs by microdilution; format: functional; in short: as §2
[17] = system: Aspergillus ochraceus; assay: Antifungal activity against Aspergillus ochraceus ATCC 12066 after 72 hrs by serial dilution technique; format: functional; conditions: ATCC 12066, 72 h
In short: (§3)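 Modified microdilution in 96-well plates. Fungi were kept on malt agar at 4 °C. Spores were washed off in sterile 0.85% saline with 0.1% Tween 80. Compounds were dissolved at 1 mg/ml in 5% DMSO with 0.1% Tween 80 and added to malt broth with inoculum. Plates were shaken at 160 rpm for 72 h at 28 °C. Duplicate, repeated three times.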

[18] = system: Aspergillus niger; assay: Antifungal activity against Aspergillus niger ATCC 6275 after 72 hrs by serial dilution technique; format: functional; conditions: ATCC 6275, 72 h; in short: as §3
[19] = system: Aspergillus flavus; assay: Antifungal activity against Aspergillus flavus ATCC 9643 after 72 hrs by serial dilution technique; format: functional; conditions: ATCC 9643, 72 h; in short: as §3
[20] = system: Talaromyces funiculosus; assay: Antifungal activity against Penicillium funiculosum ATCC 36839 after 72 hrs by serial dilution technique; format: functional; conditions: ATCC 36839, 72 h; in short: as §3
[21] = system: Penicillium ochrochloron; assay: Antifungal activity against Penicillium ochrochloron ATCC 9112 after 72 hrs by serial dilution technique; format: functional; conditions: ATCC 9112, 72 h; in short: as §3
[22] = system: Trichoderma viride; assay: Antifungal activity against Trichoderma viride IAM 5061 after 72 hrs by serial dilution technique; format: functional; conditions: IAM 5061, 72 h; in short: as §3
[23] = system: Candida albicans; assay: Antifungal activity against Candida albicans isolated from human after 72 hrs by serial dilution technique; format: functional; in short: as §3
[24] = system: Aspergillus ochraceus; assay: Antifungal activity against Aspergillus ochraceus ATCC 12066 incubated for 72 hrs followed by serial sub-cultivation for 72 hrs by serial dilution technique; format: functional; conditions: ATCC 12066, 72 h
In short: (§4)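 MFC: material from 72 h malt broth microdilution wells was serially sub-cultured into fresh broth plates and incubated a further 72 h at 28 °C. Fungicidal concentration is taken from growth after sub-culture. Duplicate, repeated three times.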

[25] = system: Aspergillus fumigatus; assay: Antifungal activity against Aspergillus fumigatus isolated from human incubated for 72 hrs followed by serial sub-cultivation for 72 hrs by serial dilution technique; format: functional; in short: as §4
[26] = system: Aspergillus niger; assay: Antifungal activity against Aspergillus niger ATCC 6275 incubated for 72 hrs followed by serial sub-cultivation for 72 hrs by serial dilution technique; format: functional; conditions: ATCC 6275, 72 h; in short: as §4
[27] = system: Aspergillus flavus; assay: Antifungal activity against Aspergillus flavus ATCC 9643 incubated for 72 hrs followed by serial sub-cultivation for 72 hrs by serial dilution technique; format: functional; conditions: ATCC 9643, 72 h; in short: as §4
[28] = system: Talaromyces funiculosus; assay: Antifungal activity against Penicillium funiculosum ATCC 36839 incubated for 72 hrs followed by serial sub-cultivation for 72 hrs by serial dilution technique; format: functional; conditions: ATCC 36839, 72 h; in short: as §4
[29] = system: Penicillium ochrochloron; assay: Antifungal activity against Penicillium ochrochloron ATCC 9112 incubated for 72 hrs followed by serial sub-cultivation for 72 hrs by serial dilution technique; format: functional; conditions: ATCC 9112, 72 h; in short: as §4
[30] = system: Trichoderma viride; assay: Antifungal activity against Trichoderma viride IAM 5061 incubated for 72 hrs followed by serial sub-cultivation for 72 hrs by serial dilution technique; format: functional; conditions: IAM 5061, 72 h; in short: as §4
[31] = system: Candida albicans; assay: Antifungal activity against Candida albicans isolated from human incubated for 72 hrs followed by serial sub-cultivation for 72 hrs by serial dilution technique; format: functional; in short: as §4
[32] = system: Pseudomonas aeruginosa; assay: Ratio of ampicillin MIC to compound MIC for Pseudomonas aeruginosa ATCC 27853; format: functional
[33] = system: Aspergillus ochraceus; assay: Ratio of bifonazole to compound for Aspergillus ochraceus ATCC 12066; format: functional
[34] = system: Aspergillus niger; assay: Ratio of bifonazole to compound for Aspergillus niger ATCC 6275; format: functional
[35] = system: Talaromyces funiculosus; assay: Ratio of bifonazole to compound for Penicillium funiculosum ATCC 36839; format: functional
[36] = system: Penicillium ochrochloron; assay: Ratio of bifonazole to compound for Penicillium ochrochloron ATCC 9112; format: functional
[37] = system: Trichoderma viride; assay: Ratio of bifonazole to compound for Trichoderma viride IAM 5061; format: functional
[38] = system: Candida albicans; assay: Ratio of bifonazole to compound for Candida albicans isolated from human; format: functional
[39] = system: Aspergillus ochraceus; assay: Ratio of ketoconazole to compound for Aspergillus ochraceus ATCC 12066; format: functional
[40] = system: Aspergillus fumigatus; assay: Ratio of ketoconazole to compound for Aspergillus fumigatus isolated from human; format: functional
[41] = system: Penicillium ochrochloron; assay: Ratio of ketoconazole to compound for Penicillium ochrochloron ATCC 9112; format: functional
[42] = system: Candida albicans; assay: Ratio of ketoconazole to compound for Candida albicans isolated from human; format: functional
[43] = system: Aspergillus ochraceus; assay: Antifungal activity against Aspergillus ochraceus after 72 hrs by serial dilution technique

CCNc1nc(C)c(C(=O)/C=C/c2ccccc2OC)s1
MIC [1]: 66.2 µM (≈ 20 µg/mL)
MIC [2]: 66.2 µM (≈ 20 µg/mL)
MIC [3]: 31.3 µM (≈ 9.47 µg/mL)
MIC [4]: 82.8 µM (≈ 25 µg/mL)
MIC [5]: 82.8 µM (≈ 25 µg/mL)
MIC [6]: 33.1 µM (≈ 10 µg/mL)
MIC [7]: 82.8 µM (≈ 25 µg/mL)
MIC [8]: 82.8 µM (≈ 25 µg/mL)
MBC [9]: 99.3 µM (≈ 30 µg/mL)
MBC [10]: 82.8 µM (≈ 25 µg/mL)
MBC [11]: 82.8 µM (≈ 25 µg/mL)
MBC [12]: 116 µM (≈ 35 µg/mL)
MBC [13]: 99.3 µM (≈ 30 µg/mL)
MBC [14]: 82.8 µM (≈ 25 µg/mL)
MBC [15]: 82.8 µM (≈ 25 µg/mL)
MBC [16]: 82.8 µM (≈ 25 µg/mL)
MIC [17]: 66.2 µM (≈ 20 µg/mL)
MIC [18]: 49.7 µM (≈ 15 µg/mL)
MIC [19]: 66.2 µM (≈ 20 µg/mL)
MIC [20]: 33.1 µM (≈ 10 µg/mL)
MIC [21]: 66.2 µM (≈ 20 µg/mL)
MIC [22]: 33.1 µM (≈ 10 µg/mL)
MIC [23]: 33.1 µM (≈ 10 µg/mL)
MFC [24]: 82.8 µM (≈ 25 µg/mL)
MFC [25]: 66.2 µM (≈ 20 µg/mL)
MFC [26]: 66.2 µM (≈ 20 µg/mL)
MFC [27]: 82.8 µM (≈ 25 µg/mL)
MFC [28]: 66.2 µM (≈ 20 µg/mL)
MFC [29]: 82.8 µM (≈ 25 µg/mL)
MFC [30]: 66.2 µM (≈ 20 µg/mL)
MFC [31]: 66.2 µM (≈ 20 µg/mL)
Ratio [32]: 10
Ratio [33]: 10
Ratio [34]: 10
Ratio [35]: 10
Ratio [36]: 10
Ratio [37]: 10
Ratio [38]: 10
Ratio [39]: 10
Ratio [40]: 10
Ratio [41]: 10
Ratio [42]: 10
MIC [43]: 49.7 µM (≈ 15 µg/mL)
